According to article PMC3724457 (Cellular and molecular life sciences : CMLS, 2009):
Read-outs that look alike come from different tables or passages of the source. *1 amine or outer side, *2 acyl side, *3 side chain or, on linkers, in order; H or OH if unused. Where a SMILES comes first, the peptide text is derived from it. Bridges are numbered along the chain shown (N, C = ends). Roman numbers before positions name the chains, in order. [ ]: non-standard residue; d: D form. Actinocin(9to1) = Cc1c2oc3c(C)ccc(C(=O)[*:1])c3nc-2c(C(=O)[*:2])c(N)c1=O; NMeV = CN[C@H](C(=O)O)C(C)C; Sar = CNCC(=O)O

B1: GST-ZO1-PDZ2 WT (domain or fragment, human)
chain: KVTLVKSRKNEEYGLRLASHIFVKEISQDSLAARDGNIQEGDVVLKINGTVTENMSLTDAKTLIERSKGKLKMVVQRDE

How the values were obtained:
[1] = system: GST-ZO1-PDZ2; experiment: Kinetic SPR measurements; assay type: binding, human; details: 1 µM protein, POPC/POPE/POPS/PtdInsP (37:40:20:3) vesicles, 20 mM HEPES pH 7.4, 0.16 M KCl
Summary of the method: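 GST-fused PDZ2 was expressed in E. coli BL21(DE3) with IPTG induction at 37°C for 4 h, then purified on glutathione-Sepharose. Active sensor surface carried PtdInsP-containing vesicles and the control surface carried POPC/POPE (60:40) vesicles, both from 0.4 mg/ml lipid solution and loaded to equal RU. Seven PtdInsP species were compared. Kinetic data gave relative membrane affinity only; no Kd was derived.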

[2] = system: GST-ZO1-PDZ1–3; experiment: Lipid-overlay assay; assay type: binding, human; details: PIP strips, not quantitative, no membrane environment
Summary of the method: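 A GST-fused human ZO-1 PDZ1–3 construct was overlaid on nitrocellulose membranes carrying immobilised phospholipids, following the manufacturer's protocol. GST served as negative control and the GST-PH domain of LL5α as positive control. Lipids were not in a membrane environment, and the readout is qualitative.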

[3] = biological target: GST-ZO2-PDZ2 WT (mouse); experiment: SEC
[4] = biological target: Connexin 43 (Cx43) C-terminal peptide; experiment: ITC
[5] = biological target: Connexin43 (Homo sapiens) (UniProt P17302); details: cited from earlier work
[6] = system: GST-ZO2-PDZ2 WT binding to Cx43 peptide; experiment: Pull-down competition by phospholipids; parameters: species or system mouse; details: 3 µg GST-ZO2-PDZ2 WT preincubated with phospholipid liposomes
Summary of the method: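 3 μg GST-ZO-2 PDZ2 WT was preincubated with phospholipid liposomes at increasing concentrations. It was then pulled down with Cx43 C-terminal 20-mer peptide coupled to CNBr-activated Sepharose 4B at 5–7 mg/ml.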

[7] = system: GST-ZO1-PDZ2; experiment: ELISA PtdInsP binding assay; parameters: species or system human; details: ELISA on PIP plates, absorbance 450 nm, n=3, protein 10 nM, 1 h room temperature
Summary of the method: (§1)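 GST-fusion PDZ2 domains (ZO-1 human, ZO-2 mouse) or GST-PH domain of PLC-δ1 (positive control) at 10 nM, with GST as negative control, were incubated 1 h at room temperature on preblocked PtdInsP-coated plates. Wells were washed three times with PBS/0.1% Tween-20, then probed 1 h at room temperature with HRP-anti-GST. Detection used TMB substrate with absorbance at 450 nm; mean ± SD, n = 3.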

[8] = system: GST-ZO2-PDZ2; experiment: ELISA PtdInsP binding assay; parameters: species or system mouse; details: ELISA on PIP plates, absorbance 450 nm, n=3, protein 10 nM, 1 h room temperature
Summary of the method: as §1

[9] = system: nuclear speckles; details: transcriptional inhibition; ref [39]; cited from earlier work
[10] = biological target: ZO-1 PDZ2 R193A (Homo sapiens, UniProt Q07157, R193A); experiment: ITC peptide binding
Summary of the method: (§2)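 Each PDZ2 domain, wild type or point mutant, was held at 20 μM in 20 mM HEPES, 150 mM NaCl, pH 7.5, degassed. It was titrated with 20 × 15 μl injections of 200 μM Cx43 C-terminal 20-mer peptide, stirred at 250 rpm, with 5 min between injections. Peptide-into-buffer dilution heat was subtracted, and integrated data were fitted to a binding model. Representative of duplicate runs.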

[11] = biological target: ZO-1 PDZ2 K194A (Homo sapiens, UniProt Q07157, K194A); experiment: ITC peptide binding
Summary of the method: as §2

[12] = biological target: ZO-1 PDZ2 R201A (Homo sapiens, UniProt Q07157, R201A); experiment: ITC peptide binding
ZO-1 PDZ2 R201A, sequence (Q07157 186-264 R201A limits assumed): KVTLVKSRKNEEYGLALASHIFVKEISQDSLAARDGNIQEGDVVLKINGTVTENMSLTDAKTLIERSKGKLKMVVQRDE
Summary of the method: as §2

[13] = biological target: ZO-1 PDZ2 R219A (Homo sapiens, UniProt Q07157, R219A); experiment: ITC peptide binding
Summary of the method: as §2

[14] = biological target: ZO-1 PDZ2 K246A (Homo sapiens, UniProt Q07157, K246A); experiment: ITC peptide binding
ZO-1 PDZ2 K246A, sequence (Q07157 186-264 K246A limits assumed): as the sequence (Q07157 186-264 R201A limits assumed) above, with A16R, K61A counted along it
Summary of the method: as §2

[15] = biological target: Connexin43 (Homo sapiens) (UniProt P17302); details: cited from earlier work; remark: listed apart in the source
[16] = biological target: the molecule itself; experiment: SEC
[17] = biological target: B1; experiment: ITC
[18] = biological target: T1, ZO-1 PDZ2 R193A (human, UniProt Q07157 186-264, R193A); experiment: ITC
T1 sequence: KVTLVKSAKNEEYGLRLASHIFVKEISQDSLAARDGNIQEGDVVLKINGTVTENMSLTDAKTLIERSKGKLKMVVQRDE

[19] = biological target: T2, ZO-1 PDZ2 K194A (human, UniProt Q07157 186-264, K194A); experiment: ITC
T2 sequence: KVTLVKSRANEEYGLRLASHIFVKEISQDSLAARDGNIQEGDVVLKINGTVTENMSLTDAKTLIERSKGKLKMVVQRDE

[20] = biological target: T3, ZO-1 PDZ2 R219A (human, UniProt Q07157 186-264, R219A); experiment: ITC
T3 sequence: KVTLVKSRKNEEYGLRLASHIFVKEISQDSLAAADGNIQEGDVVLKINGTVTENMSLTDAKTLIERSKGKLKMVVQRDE

[21] = biological target: T4, ZO-1 PDZ2 R251A (human, UniProt Q07157 186-264, R251A); experiment: ITC
T4 sequence: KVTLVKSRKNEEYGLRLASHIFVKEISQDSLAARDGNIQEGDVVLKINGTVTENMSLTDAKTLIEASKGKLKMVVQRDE

[22] = biological target: T5, ZO-1 PDZ2 K253A (human, UniProt Q07157 186-264, K253A); experiment: ITC
T5 sequence: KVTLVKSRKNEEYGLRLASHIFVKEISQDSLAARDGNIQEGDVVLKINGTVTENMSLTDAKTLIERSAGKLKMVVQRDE

[23] = biological target: T6, ZO-1 PDZ2 R251AK253A (human, UniProt Q07157 186-264, R251A | K253A); experiment: ITC
T6 sequence: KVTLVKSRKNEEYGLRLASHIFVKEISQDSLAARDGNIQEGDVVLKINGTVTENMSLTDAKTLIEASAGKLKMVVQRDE

PtdIns(3,5)P2
PtdInsP selectivity (relative binding) [1]: followed by PtdIns(3,4,5)P3, PtdIns(4,5)P2 and PtdIns(3,5)P2

phosphatidic acid [PA]
lipid binding [2]: bound non-selectively

GST-ZO2-PDZ2 WT (domain or fragment)
stoichiometry N [3]: 2 | Kd [4]: 9.9 µM

ZO-2 PDZ2 (from UniProt Q9UDY2)
Kd [5]: 391 µM

PtdIns(3,4,5)P3
inhibition of association of GST-ZO2-PDZ2 with the Cx43 peptide [6]: inhibited association | PtdInsP binding as compared to PtdIns(4,5)P2 or PtdIns(3,5)P2 [7]: slightly stronger | PtdInsP binding as compared to PtdIns(4,5)P2 or PtdIns(3,5)P2 [8]: slightly stronger | PtdInsP selectivity (relative binding) [1]: followed by PtdIns(3,4,5)P3, PtdIns(4,5)P2 and PtdIns(3,5)P2

phosphatidylserine [PS]
inhibition of association of GST-ZO2-PDZ2 with the Cx43 peptide [6]: no effect | lipid binding [2]: bound non-selectively

Phosphatidylinositol 4,5-bisphosphate [PtdIns(4,5)P2]
PtdInsP selectivity (relative binding) [1]: followed by PtdIns(3,4,5)P3, PtdIns(4,5)P2 and PtdIns(3,5)P2

Cc1c2oc3c(C)ccc(C(=O)N[C@@H]4C(=O)N[C@H](C(C)C)C(=O)N5CCC[C@H]5C(=O)N(C)CC(=O)N(C)[C@@H](C(C)C)C(=O)O[C@@H]4C)c3nc-2c(C(=O)N[C@@H]2C(=O)N[C@H](C(C)C)C(=O)N3CCC[C@H]3C(=O)N(C)CC(=O)N(C)[C@@H](C(C)C)C(=O)O[C@@H]2C)c(N)c1=O [actinomycin D] (I: T[dV]P[Sar][NMeV] / II: T[dV]P[Sar][NMeV]; ester I:1-I:C, II:1-II:C; linker I:N-II:N via Actinocin(9to1))
speckle protein distribution [9]: fewer and/or abnormally large clusters

phosphatidylinositol [PtdIns]
lipid binding [2]: bound non-selectively

NH2.PSSRASSRASSRPRPDDLEI.OH [Connexin43 peptide]
effect of mutation on peptide affinity [10]: little effect | effect of mutation on peptide affinity [11]: little effect | binding to the Cx43 peptide [12]: no significant binding | effect of mutation on peptide binding [13]: no effect | binding to the Cx43 peptide [14]: no significant binding

ZO-1 PDZ2 (from UniProt Q07157)
Kd [15]: 15.5 µM

PtdIns(3,4)P2
inhibition of association of GST-ZO2-PDZ2 with the Cx43 peptide [6]: inhibited association | PtdInsP binding as compared to PtdIns(4,5)P2 or PtdIns(3,5)P2 [7]: slightly stronger | PtdInsP binding as compared to PtdIns(4,5)P2 or PtdIns(3,5)P2 [8]: slightly stronger | PtdInsP selectivity (relative binding) [1]: slight preference

B1
stoichiometry N [16]: 2

PSSRASSRASSRPRPDDLEI [Connexin 43 (Cx43) C-terminal peptide]
Kd [17]: 9.9 ± 1.3 µM | Kd [18]: 11 ± 2.1 µM | Kd [19]: 12 ± 1.6 µM | Kd [20]: 11 ± 1.6 µM | Kd [21]: 19 ± 3.4 µM | Kd [22]: 22 ± 3.6 µM | Kd [23]: 21 ± 3.2 µM
